For data set [1], the system named is Mus musculus. In words: compound was evaluated in vivo in mice bearing [KHT] tumor cells for the relative surviving fraction of cells at 20 mg kg-1 drug dose. The class given is functional. The method in brief:
(§1)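 Mice bearing RIF-1 or KHT murine sarcomas. Maximum tolerated dose (MTD) established for each drug. Drug given alone at MTD, or at 20 or 50 mg kg-1 combined with a single X-ray dose: 15 Gy for RIF-1, 10 Gy for KHT. Radiation dose chosen to kill most oxic tumor cells. Read-out was tumor cell surviving fraction relative to untreated control, reported as mean.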

Data set [2] has as its system Mus musculus. The experiment in a line: compound was evaluated in vivo in mice bearing [KHT] tumor cells for the relative surviving fraction of cells at 50 mg kg-1 drug dose. The class given is functional. The method in brief: as §1
The nature of data set [3]: Hypoxic cytotoxic ratios of the concentration required to kill 50% of the aerobic cells and concentration required to kill hypoxic cells. The format is cell-based, Cricetulus griseus. The settings on record: chinese hamster, V79 cells; read-out: HCR.
Data set [4] relates to Mus musculus. In words: compound was evaluated in vivo in mice bearing [RIF-1] tumor cells 90 mg kg-1 drug dose. MTD is the […]. The class given is functional.
Data set [5] concerns Mus musculus. The experiment in a line: compound was evaluated in vivo in mice bearing [RIF-1] tumor cells at 50 mg kg-1 drug dose. MTD is the […]. The class given is functional.
The subject of data set [6] is Mus musculus. In words: compound was evaluated in vivo in mice bearing [KHT] tumor cells at 90 mg kg-1 drug dose. MTD is the […]. The class given is functional.
The test system of data set [7] is Mus musculus. In words: compound was evaluated in vivo in mice bearing [RIF-1] tumor cells at 20 mg kg-1 drug dose. MTD is the […]. The class given is functional.
Data set [8] concerns V79. The experiment in a line: In vitro concentration required to kill 50% of the aerobic cells. The format is functional, Cricetulus griseus.
The subject of data set [9] is Mus musculus. In words: compound was evaluated in vivo in mice bearing [KHT] tumor cells at 50 mg kg-1 drug dose. MTD is the […]. The class given is functional.
In data set [10] the test system is Mus musculus. The experiment in a line: compound was evaluated in vivo in mice bearing [RIF-1] tumor cells for the relative surviving fraction of cells at 90 mg kg-1 drug dose. The format is functional. The method in brief: as §1
Data set [11] relates to Mus musculus. The experiment in a line: compound was evaluated in vivo in mice bearing [RIF-1] tumor cells for the relative surviving fraction of cells at 50 mg kg-1 drug dose. The class given is functional. The essentials:
as §1

The test system of data set [12] is Mus musculus. In words: compound was evaluated in vivo in mice bearing [RIF-1] tumor cells for the relative surviving fraction of cells at 20 mg kg-1 drug dose. The class given is functional. The essentials: as §1
In data set [13] the test system is Mus musculus. In words: compound was evaluated in vivo in mice bearing [KHT] tumor cells at 20 mg kg-1 drug dose. MTD is the […]. The format is functional.
Data set [14] concerns Mus musculus. The experiment in a line: compound was evaluated in vivo in mice bearing [KHT] tumor cells for the relative surviving fraction of cells at 90 mg kg-1 drug dose. The class given is functional. The essentials:
as §1

For data set [15], the system named is V79. The experiment in a line: In vitro concentration required to kill hypoxic cells V79-379A cells. The format is functional, Cricetulus griseus.
The test system of data set [16] is Mus musculus. In words: compound was evaluated in vivo mice bearing [RIF-1] murine sarcoma tumor cells at 100 mgkg-1 drug dose. MTD is the […]. The format is functional.
Data set [17] deals with Mus musculus. The experiment in a line: compound was evaluated in vivo in mice bearing [RIF-1] murine sarcoma tumor cells at 100 mgkg-1 drug dose. MTD is the […]. The class given is functional.
Data set [18] deals with Mus musculus. In words: compound was evaluated in vivo in mice bearing [KHT] murine sarcoma tumor cells at 100 mg kg-1 drug dose. MTD is the […]. The format is functional.
The test system of data set [19] is Mus musculus. The experiment in a line: compound was were evaluated in vivo in mice bearing [KHT] murine sarcoma tumor cells at 100 mg kg-1 drug dose. MTD is the […]. The format is functional.
The nature of data set [20]: hypoxic cytotoxic ratios (HCR) of the concentration required to kill 50% of the aerobic cells and concentration required to kill hypoxic cells. The settings on record: read-out: HCR.
Data set [21] concerns V79. In words: In vitro concentration required to kill 50% of the aerobic cells under the conditions of the assay. The class given is functional, Cricetulus griseus.
Data set [22] deals with V79. The experiment in a line: In vitro concentration required to kill hypoxic cells V79-379A cells was determined for all the compounds using the MTT(3-(4,5-dimethylthiazol-2-y1)-2,5-diphenyl-2H-tetrazolium bromide) assay. The class given is functional, Cricetulus griseus.

From ChEMBL document CHEMBL1130096, “2-Cyclopropylindoloquinones and their analogues as bioreductively activated antitumor agents: structure-activity in vitro and efficacy in vivo” (J Med Chem, 1997) come the findings set out here.

Structures are written as SMILES.

As to `Cc1c(CO)c2c(n1C)C(=O)C=C(N1CC1C)C2=O` (stereo not drawn), the “Mean relative surviving fraction” value in the data set with Mus musculus [1] is listed as 0.008; with Mus musculus [2], 0.005; in the data set with Mus musculus [10], 0.02; in the data set with Mus musculus [11], less than 0.0001; with Mus musculus [12], less than 0.0001; in the data set on Mus musculus [14], 0.15. The selectivity ratio in data set [3] came out at 188. Also, the MTD in the data set on Mus musculus [4], with Mus musculus [5], in the data set on Mus musculus [6], with Mus musculus [7], with Mus musculus [9] and with Mus musculus [13] was 90 mg/kg in each case. The C50 was 94 µM in the data set with V79 [8] and 0.5 µM in the data set on V79 [15].
For the compound `COC1=CC(=O)c2c(c(COC(N)=O)cn2C)C1=O`, the selectivity ratio in data set [3] came out at 83.8. Besides, the C50 stood at 3.1 µM in the data set with V79 [8] and 0.037 µM with V79 [15].
The corresponding values for `COC(=O)c1c2c(n(C)c1C(C)C)C(=O)C=C(OC)C2=O` are 1, 150 µM and 150 µM.
Consider `Cn1c2c(c(CO)c1C1CC1)C(=O)C(N1CC1)=CC2=O`, for which the selectivity ratio in data set [3] stood at 104. Also, the C50 amounted to 0.603 µM with V79 [8] and 0.0058 µM in the data set on V79 [15]. In addition, the MTD in the data set on Mus musculus [16], in the data set on Mus musculus [17], in the data set with Mus musculus [18] and in the data set on Mus musculus [19] was 100 mg/kg throughout.
In the case of `COC1=CC(=O)c2c(c(COC(N)=O)c(C3CC3)n2C)C1=O`, in [3], the selectivity ratio amounted to 65.9. The C50 in the data set with V79 [8] came out at 29 µM; with V79 [15] it was 0.44 µM.
In the same order, the values of `Cn1c2c(c(CO)c1C1CCCCC1)C(=O)C(N1CC1)=CC2=O` are 37, 34.5 µM and 0.93 µM.
Take `Cc1c(CO)c2c(n1C)C(=O)C=C(N1CC1)C2=O`: in [3], the selectivity ratio was 12.8. Further, the C50 came to 0.149 µM with V79 [8] and 0.0116 µM with V79 [15].
The corresponding values for `CC1CN1C1=CC(=O)c2c(c(COC(N)=O)c(C3CC3)n2C)C1=O` (stereo not drawn) are 27.2, 12.5 µM and 0.459 µM.
In the same order, the values of `CC(C)c1c(COC(N)=O)c2c(n1C)C(=O)C=C(N1CC1C)C2=O` (stereo not drawn) are 23.7, 20.6 µM and 0.87 µM.
The corresponding values for `O=C1C(N2CC2)=CC(=O)c2c1c(CO)c1n2CC2CC12` (stereo not drawn) are 13.2, 0.965 µM and 0.073 µM.
Turning to `COC1=CC(=O)c2c(c(CO)cn2C)C1=O`, the selectivity ratio in data set [3] came out at 0.92. In addition, the figures for the C50 in the data set with V79 [8] and in the data set with V79 [15] were 220 µM and 240 µM, respectively.
Consider `COC1=CC(=O)c2c(c(CO)c(C3CC3)n2C)C1=O`, for which, in data set [3], the selectivity ratio came to 0.65. Further, the C50 in the data set on V79 [8] was 540 µM; with V79 [15], 820 µM.
In the same order, the values of `Cc1c(CO)c2c(n1C)C(=O)C=C(N1C(C)C1C)C2=O` (stereo not drawn) are 14.2, 202 µM and 14.2 µM.
In the same order, the values of `Cn1cc(CO)c2c1C(=O)C=C(N1CC1)C2=O` are 15.4, 0.153 µM and 0.0086 µM.
For `NC(=O)OCc1c2c(n3c1C1CC1C3)C(=O)C=C(N1CC1)C2=O` (stereo not drawn), the C50 in the data set on V79 [8] and in the data set on V79 [15] was 0.003 µM throughout.
With `Cn1cc(COC(N)=O)c2c1C(=O)C=C(N1CC1)C2=O`, in data set [3], the selectivity ratio was determined as 1.46. Besides, the C50 was determined as 0.00019 µM in the data set with V79 [8] and 0.00013 µM in the data set with V79 [15].
The corresponding values for `Cn1c2c(c(COC(N)=O)c1C1CC1)C(=O)C(N1CC1)=CC2=O` are 45, 3.33 µM and 0.074 µM.
For the compound `COC(=O)c1c2c(n(C)c1C1CC1)C(=O)C=C(N1CC1)C2=O`, in data set [3], the selectivity ratio stood at 1.8. Besides, the C50 in the data set on V79 [8] is 1.72 µM; in the data set with V79 [15], 0.93 µM.
In the same order, the values of `CC(C)c1c(CO)c2c(n1C)C(=O)C=C(N1CC1)C2=O` are 32.5, 25.7 µM and 0.79 µM.
For the compound `COC1=CC(=O)c2c(c(C)c(C(C)C)n2C)C1=O`, the selectivity ratio in data set [3] was determined as 1.88. Moreover, the C50 with V79 [8] was 1.236 µM; in the data set on V79 [15] it was 0.657 µM.
In the same order, the values of `COC1=CC(=O)c2c(c(CO)c(C3CCCCC3)n2C)C1=O` are 6, 122.4 µM and 20.5 µM.
The corresponding values for `COC(=O)c1c2c(n(C)c1C1CC1)C(=O)C=C(OC)C2=O` are 1.7, 103.5 µM and 59.8 µM.
Take `Cc1c2c(n(C)c1C(C)C)C(=O)C=C(N1CC1)C2=O`: the selectivity ratio in data set [20] amounted to 1.77. Also, the figures for the C50 in the data set on V79 [21] and in the data set on V79 [22] were 0.333 µM and 0.188 µM, respectively.
`CC(C)c1c(CO)c2c(n1C)C(=O)C=C(N1CC1C)C2=O` (stereo not drawn): in data set [3], the selectivity ratio was 9.2. For the same compound, the values for the C50 in the data set with V79 [8] and in the data set on V79 [15] were 127.8 µM and 13.9 µM, respectively.
`Cc1c(CO)c2c(n1C)C(=O)C=C(NCC(C)(C)O)C2=O`: the selectivity ratio in data set [3] is 2.5. For the same compound, the C50 in the data set on V79 [8] was found to be 1260 µM; in the data set on V79 [15] it was 500 µM.
In the same order, the values of `COC1=CC(=O)c2c(c(COC(N)=O)c(C(C)C)n2C)C1=O` are 179, 20.9 µM and 0.117 µM.
In the same order, the values of `CC(C)c1c(COC(N)=O)c2c(n1C)C(=O)C=C(N1CC1)C2=O` are 8.7, 47.5 µM and 5.46 µM.
On to `COC1=CC(=O)c2c(c(CO)c(C(C)C)n2C)C1=O`, for which the selectivity ratio in data set [3] was 4. Moreover, the C50 with V79 [8] turned out to be 800 µM; in the data set with V79 [15], 200 µM.
For `COC1=CC(=O)c2c(c(CO)c3n2CC2CC32)C1=O` (stereo not drawn), in data set [3], the selectivity ratio turned out to be 1.8. Besides, the C50 was 108.4 µM in the data set with V79 [8] and 60.6 µM in the data set on V79 [15].
As for `CC1CN1C1=CC(=O)c2c(c(CO)c(C3CC3)n2C)C1=O` (stereo not drawn), in data set [3], the selectivity ratio is 23.4. For the same compound, the C50 in the data set with V79 [8] was 130 µM; in the data set with V79 [15], 5.6 µM.
In the case of `COC1=CC(=O)c2c(c(CO)c(C)n2C)C1=O`, the selectivity ratio in [3] turned out to be 3.78. Further, the results for the C50 in the data set with V79 [8] and in the data set on V79 [15] were 1077 µM and 284.8 µM, respectively.
`Cn1c(/C=C/CO)c(CO)c2c1C(=O)C=C(N1CC1)C2=O` [APAZIQUONE]: the selectivity ratio in data set [3] was 50.3. For the same compound, the C50 turned out to be 0.19 µM in the data set on V79 [8] and 0.0038 µM in the data set with V79 [15].
On to `CO[C@@]12[C@H](COC(N)=O)C3=C(C(=O)C(C)=C(N)C3=O)N1C[C@@H]1N[C@@H]12` [MITOMYCIN], for which the figures for the C50 with V79 [8] and in the data set with V79 [15] were 0.8 µM and 0.4 µM, respectively.
